Converted amounts (≈) assume the structure as drawn. The source made the active and inactive calls. The rule behind the calls is not given here.
Experiments:
[1] = species on record: Homo sapiens; assay: Inhibition of human methionine aminopeptidase 1B at 100 uM using Met-AMC as substrate relative to control
Method in brief: (§1)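 Purified MetAP at 4 µM in 50 mM HEPES with 150 mM KCl and CoCl2 at 3 molar equivalents of enzyme. pH 7.5 for SpMetAP1a and EfMetAP1a, pH 8.0 for HsMetAP1b. Substrate L-Met-AMC at 50, 100 and 150 µM. Compounds (10 mM DMSO stocks) tested over 1 to 120 µM for % inhibition; Ki by Dixon method.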

[2] = system: Enterococcus faecalis; assay: Inhibition of Enterococcus faecalis methionine aminopeptidase 1A at 100 uM using Met-AMC as substrate relative to control; method in brief: as §1
[3] = system: Mycobacterium tuberculosis; assay: Inhibition of Mycobacterium tuberculosis methionine aminopeptidase 1C at 100 uM using Met-AMC as substrate relative to control
Method in brief: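 Purified MtMetAP1c (4 µM) in 50 mM Hepes pH 7.5 with 150 mM KCl and CoCl2 at three molar equivalents of enzyme. Substrate was L-Met-AMC at 50, 100 or 150 µM. Compounds came from 10 mM DMSO stocks. Percent inhibition was taken against the uninhibited control.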

[4] = system: Streptococcus pneumoniae; assay: Inhibition of Streptococcus pneumoniae methionine aminopeptidase 1A at 100 uM using Met-AMC as substrate relative to control; method in brief: as §1
[5] = Inhibition of human methionine aminopeptidase 1B using Met-AMC as substrate by Dixon method; method in brief: as §1
[6] = Inhibition of Enterococcus faecalis methionine aminopeptidase 1A using Met-AMC as substrate by Dixon method; method in brief: as §1
[7] = Inhibition of Mycobacterium tuberculosis methionine aminopeptidase 1C using Met-AMC as substrate by Dixon method
[8] = Inhibition of Streptococcus pneumoniae methionine aminopeptidase 1A using Met-AMC as substrate by Dixon method; method in brief: as §1
[9] = system: Pseudomonas aeruginosa; assay: Antibacterial activity against Pseudomonas aeruginosa MTCC 2453 after 24 hrs by broth dilution assay; type: functional; settings: MTCC 2453, 24 h
Method in brief: (§2)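 Broth dilution per NCCLS in nutrient broth, serial dilutions 1000 to 7.8 µg/mL, DMSO below 4% final. Inoculum approx. 2.5×10⁶ cells/mL, 37 °C with shaking at 150 rpm for 24 h. MIC taken as the lowest concentration with no visible growth. Ciprofloxacin served as positive control.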

[10] = system: Salmonella typhimurium; assay: Antibacterial activity against Salmonella typhimurium MTCC 3224 after 24 hrs by broth dilution assay; type: functional, Salmonella enterica subsp. enterica serovar Typhimurium; settings: Salmonella enterica, MTCC 3224, 24 h; method in brief: as §2
[11] = system: Streptococcus pneumoniae; assay: Antibacterial activity against Streptococcus pneumoniae MTCC 655 after 24 hrs by broth dilution assay; type: functional; settings: MTCC 655, 24 h; method in brief: as §2
[12] = system: Enterococcus faecalis; assay: Antibacterial activity against Enterococcus faecalis MTCC 439 after 24 hrs by broth dilution assay; type: functional; settings: MTCC 439, 24 h; method in brief: as §2
[13] = system: Klebsiella pneumoniae; assay: Antibacterial activity against Klebsiella pneumoniae ATCC 700603 after 24 hrs by broth dilution assay; type: functional; settings: Klebsiella pneumoniae, 700603, 24 h; method in brief: as §2
[14] = system: Escherichia coli; assay: Antibacterial activity against Escherichia coli ATCC 25922 after 24 hrs by broth dilution assay; type: functional; settings: ATCC 25922, 24 h; method in brief: as §2
[15] = system: Escherichia coli; assay: Antibacterial activity against Escherichia coli MRA11 at 512 ug/mL after 24 hrs by broth dilution assay relative to control; type: functional
Method in brief: (§3)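 Multidrug-resistant E. coli isolates in Luria broth, test range 8 to 1024 µg/mL (ciprofloxacin 0.49 to 63.3 µg/mL). Inoculum 10 µL of a 1000-fold diluted 0.1 OD600 culture, incubated overnight at 37 °C. OD read at 600 nm. % inhibition = (a−b)/a×100, with media and compound-colour blanks subtracted.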

[16] = system: Escherichia coli; assay: Antibacterial activity against Escherichia coli MRC17 at 512 ug/mL after 24 hrs by broth dilution assay relative to control; type: functional; method in brief: as §3
[17] = system: Escherichia coli; assay: Antibacterial activity against Escherichia coli MRC24 at 512 ug/mL after 24 hrs by broth dilution assay relative to control; type: functional; method in brief: as §3
[18] = system: Escherichia coli; assay: Antibacterial activity against Escherichia coli MRAE32 at 512 ug/mL after 24 hrs by broth dilution assay relative to control; type: functional; method in brief: as §3
[19] = system: Escherichia coli; assay: Antibacterial activity against Escherichia coli MROB11 at 512 ug/mL after 24 hrs by broth dilution assay relative to control; type: functional; method in brief: as §3
[20] = system: Escherichia coli; assay: Antibacterial activity against Escherichia coli MRAE26 at 1024 ug/mL after 24 hrs by broth dilution assay relative to control; type: functional; method in brief: as §3
[21] = system: Escherichia coli; assay: Antibacterial activity against Escherichia coli MRAE33 at 1024 ug/mL after 24 hrs by broth dilution assay relative to control; type: functional; method in brief: as §3
[22] = system: Escherichia coli; assay: Antibacterial activity against Escherichia coli MRAE44 at 1024 ug/mL after 24 hrs by broth dilution assay; type: functional, organism-based; method in brief: as §3
[23] = system: Escherichia coli; assay: Antibacterial activity against Escherichia coli MRA11 after overnight incubation; type: functional; method in brief: as §3
[24] = system: Escherichia coli; assay: Antibacterial activity against Escherichia coli MRC17 after overnight incubation; type: functional; method in brief: as §3
[25] = system: Escherichia coli; assay: Antibacterial activity against Escherichia coli MRC24 after overnight incubation; type: functional; method in brief: as §3
[26] = system: Escherichia coli; assay: Antibacterial activity against Escherichia coli MRAE26 after overnight incubation; type: functional; method in brief: as §3
[27] = system: Escherichia coli; assay: Antibacterial activity against Escherichia coli MRAE32 after overnight incubation; type: functional; method in brief: as §3
[28] = system: Escherichia coli; assay: Antibacterial activity against Escherichia coli MRAE33 after overnight incubation; type: functional; method in brief: as §3
[29] = system: Escherichia coli; assay: Antibacterial activity against Escherichia coli MRAE44 after overnight incubation; type: functional; method in brief: as §3
[30] = system: Escherichia coli; assay: Antibacterial activity against Escherichia coli MROB11 after overnight incubation; type: functional; method in brief: as §3
[31] = system: Escherichia coli; assay: Synergistic antibacterial activity against Escherichia coli MRA11 after 18 hrs in presence of ciprofloxacin by checkerboard method; type: functional; settings: MRA11, 18 h
Method in brief: (§4)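 Checkerboard combination with ciprofloxacin in Mueller-Hinton broth: compound 1024 to 16 µg/mL crossed with ciprofloxacin 128 to 2 µg/mL. Inoculum 5×10⁵ CFU/mL suspension, 18 h at 37 °C. Fractional inhibitory concentration index derived from the combination.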

[32] = system: Escherichia coli; assay: Synergistic antibacterial activity against Escherichia coli MRC17 after 18 hrs in presence of ciprofloxacin by checkerboard method; type: functional; settings: MRC17, 18 h; method in brief: as §4
[33] = system: Escherichia coli; assay: Synergistic antibacterial activity against Escherichia coli MRAE33 after 18 hrs in presence of ciprofloxacin by checkerboard method; type: functional; settings: MRAE33, 18 h; method in brief: as §4
[34] = system: Escherichia coli; assay: Synergistic antibacterial activity against Escherichia coli MRA11 assessed as ciprofloxacin MIC at 16 to 1024 ug/mL after 18 hrs by checkerboard method; type: functional; settings: MRA11, 18 h; method in brief: as §4
[35] = system: Escherichia coli; assay: Synergistic antibacterial activity against Escherichia coli MRC17 assessed as ciprofloxacin MIC at 16 to 1024 ug/mL after 18 hrs by checkerboard method; type: functional; settings: MRC17, 18 h; method in brief: as §4
[36] = system: Escherichia coli; assay: Synergistic antibacterial activity against Escherichia coli MRAE33 assessed as ciprofloxacin MIC at 16 to 1024 ug/mL after 18 hrs by checkerboard method; type: functional; settings: MRAE33, 18 h; method in brief: as §4
[37] = system: Escherichia coli; assay: Synergistic antibacterial activity against Escherichia coli MRA11 assessed as fractional inhibitory concentration index after 18 hrs in presence of ciprofloxacin by checkerboard method; type: functional; method in brief: as §4
[38] = system: Escherichia coli; assay: Synergistic antibacterial activity against Escherichia coli MRC17 assessed as fractional inhibitory concentration index after 18 hrs in presence of ciprofloxacin by checkerboard method; type: functional
Method in brief: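 Checkerboard combination against MDR E. coli. Test agent gradient 1024–16 µg/mL crossed with ciprofloxacin 128–2 µg/mL in Mueller-Hinton broth. Wells were inoculated with a 5 × 10⁵ CFU/mL suspension and incubated 18 h at 37 °C. Interaction was expressed as the fractional inhibitory concentration index (FICI).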

[39] = system: Escherichia coli; assay: Synergistic antibacterial activity against Escherichia coli MRAE33 assessed as fractional inhibitory concentration index after 18 hrs in presence of ciprofloxacin by checkerboard method; type: functional; method in brief: as §4
[40] = system: CHO; assay: Cytotoxicity against CHO cells at 50 ug/mL after 48 hrs by MTT assay; type: cell-based, Cricetulus griseus; settings: chinese hamster
Method in brief: (§5)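 MTT assay: cells maintained in DMEM with 10% FBS and penicillin/streptomycin at 37 °C, 5% CO2. Seeded at approx. 2×10⁴ cells/well, 24 h before treatment, then exposed to 10 to 400 µg/mL for 48 h at 37 °C. MTT (5 mg/mL stock in PBS) added for 4 h, formazan dissolved in DMSO, A570 read. Triplicate wells; viability given relative to untreated cells.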

[41] = Cytotoxicity against CHO cells assessed as cell viability at 100 ug/mL after 48 hrs by MTT assay relative to control; type: cell-based, Cricetulus griseus; settings: chinese hamster, read-out: Activity; method in brief: as §5
[42] = system: CHO; assay: Cytotoxicity against CHO cells at 300 ug/mL after 48 hrs by MTT assay; type: cell-based, Cricetulus griseus; settings: chinese hamster; method in brief: as §5

## COC(=O)[C@@H](C)NC(=O)/C(O)=C/C(=O)c1oc2ccc(Br)cc2c1C
[1]
  inhibition: 89.1%
[2]
  inhibition: 93.9%
[3]
  inhibition: 99.6%
[4]
  inhibition: 97.4%
[5]
  Ki: 22.1 µM
[6]
  Ki: 10.4 µM
[7]
  Ki: 17.6 µM
[8]
  Ki: 8.78 µM
[9]
  MIC: 125 mg/L (≈ 305 µM)
[10]
  MIC: 500 mg/L (≈ 1220 µM)
[11]
  MIC: 62.5 mg/L (≈ 152 µM)
[12]
  MIC: 31.2 mg/L (≈ 76.2 µM)
[13]
  MIC: 500 mg/L (≈ 1220 µM)
[14]
  MIC: 62.5 mg/L (≈ 152 µM)
[15]
  Activity: 65%
[16]
  Activity: 60%
[17]
  Activity: 76%
[18]
  Activity: 88%
[19]
  Activity: 87%
[20]
  Activity: 54%
[21]
  Activity: 50%
[22]
  Activity: Active
[23]
  ICmax: 512 µg/mL
[23]; Escherichia coli, MRA11
  MIC: 1020 mg/L (≈ 2500 µM)
[24]
  ICmax: 512 µg/mL
[24]; Escherichia coli, MRC17
  MIC: 1020 mg/L (≈ 2500 µM)
[25]
  ICmax: 512 µg/mL
[26]
  ICmax: 1024 µg/mL
[27]
  ICmax: 512 µg/mL
[28]
  ICmax: 512 µg/mL
[28]; Escherichia coli, MRAE33
  MIC: 1020 mg/L (≈ 2500 µM)
[29]
  ICmax: 1024 µg/mL
[30]
  ICmax: 512 µg/mL
[31]
  MIC: 1020 mg/L
[32]
  MIC: 1020 mg/L
[33]
  MIC: 16 mg/L
[34]
  MIC: 128 mg/L
[35]
  MIC: 64 mg/L
[36]
  MIC: 2 mg/L
[37]
  fractional inhibitory concentration index (FICI): 2
[38]
  fractional inhibitory concentration index (FICI): 1.5
[39]
  fractional inhibitory concentration index (FICI): 1.0156
[40]
  Activity: Non-Toxic
[41]
  viability at 48 h, 100 ug/mL: 50%
[42]
  Activity: Toxic

Reference: ChEMBL document CHEMBL4330067, “Synthesis and mechanistic studies of diketo acids and their bioisosteres as potential antibacterial agents” (Eur J Med Chem, 2019)
